Reference: ChEMBL document CHEMBL1143109, “Discovery of novel orally active ureido NPY Y5 receptor antagonists” (Bioorg Med Chem Lett, 2008)
Calls of active or inactive are those of the source. The rule behind the calls is not given here.

What was measured:
Rattus norvegicus [1] = species on record: Rattus norvegicus; assay: Antagonism of galanin-induced food intake in rat; assay type: functional, organism-based
[2] = Inhibition of potassium channel at 10 uM
Summary of the method: (§1)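 Counterscreen panel of 60 receptors, enzymes and ion channels; inhibition of binding measured at 10 µM.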

[3] = target: Neuropeptide Y receptor type 4 (Homo sapiens, UniProt P50391); assay: Binding affinity to human NPY Y4 receptor
[4] = target: T1, Neuropeptide Y receptor type 1 (Homo sapiens, UniProt P25929); assay: Binding affinity to human NPY Y1 receptor
T1 sequence (P25929 whole entry): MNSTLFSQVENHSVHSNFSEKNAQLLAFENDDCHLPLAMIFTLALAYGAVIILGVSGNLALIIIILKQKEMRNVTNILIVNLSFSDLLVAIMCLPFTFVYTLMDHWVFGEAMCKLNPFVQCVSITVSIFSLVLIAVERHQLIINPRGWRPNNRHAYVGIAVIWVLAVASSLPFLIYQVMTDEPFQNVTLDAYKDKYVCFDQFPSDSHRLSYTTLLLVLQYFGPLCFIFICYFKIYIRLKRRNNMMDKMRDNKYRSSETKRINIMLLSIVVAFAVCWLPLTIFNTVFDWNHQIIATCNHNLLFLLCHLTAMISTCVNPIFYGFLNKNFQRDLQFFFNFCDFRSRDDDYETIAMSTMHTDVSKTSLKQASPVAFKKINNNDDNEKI

[5] = target: T2, Neuropeptide Y receptor type 5 (Rattus norvegicus) (UniProt Q63634); assay: Antagonist activity at rat NPY Y5 receptor expressed in HEK293 cells assessed as inhibition of forskolin-stimulated cAMP production; assay type: functional, cell-based
T2 sequence (whole entry): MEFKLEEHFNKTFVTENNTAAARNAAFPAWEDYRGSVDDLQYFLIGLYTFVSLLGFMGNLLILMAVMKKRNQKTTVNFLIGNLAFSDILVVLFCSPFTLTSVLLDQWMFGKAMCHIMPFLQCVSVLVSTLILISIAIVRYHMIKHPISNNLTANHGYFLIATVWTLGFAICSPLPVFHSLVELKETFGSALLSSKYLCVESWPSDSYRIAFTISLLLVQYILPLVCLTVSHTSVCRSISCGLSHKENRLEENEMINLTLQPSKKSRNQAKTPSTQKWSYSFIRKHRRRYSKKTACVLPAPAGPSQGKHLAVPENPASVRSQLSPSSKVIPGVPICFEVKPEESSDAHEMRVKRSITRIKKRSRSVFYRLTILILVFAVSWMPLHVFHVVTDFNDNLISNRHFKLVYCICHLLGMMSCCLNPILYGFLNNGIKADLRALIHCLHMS
Summary of the method: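 HEK293 cells expressing rat NPY Y5 receptor. Functional antagonism measured as the ability to overcome NPY inhibition of forskolin-stimulated cAMP production; reported as Kb.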

Rattus norvegicus [6] = assay: Reduction in food intake in Sprague-Dawley DIO rat at 10 mg/kg/day, po after 28 days relative to control; assay type: functional, organism-based
Summary of the method: (§2)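 DIO rats weighing 700–800 g at start, n = 12/group, food and water ad libitum. Compound admixed into low fat diet for 28 days; delivered doses (1, 3 or 10 mg/kg/day) calculated from food consumption. Body composition by DEXA scanning, expressed as percent change from day 0 baseline; average plasma levels taken at the 10 mg/kg/day dose.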

[7] = target: 5-hydroxytryptamine receptor 6 (Homo sapiens) (UniProt P50406); assay: Inhibition of 5HT6 receptor at 10 uM; summary of the method: as §1
[8] = target: Sodium-dependent dopamine transporter (Homo sapiens) (UniProt Q01959); assay: Inhibition of dopamine transporter at 10 uM; summary of the method: as §1
Rattus norvegicus [9] = assay: Increase in lean body mass in Sprague-Dawley DIO rat at 10 mg/kg/day, po after 28 days; assay type: functional, organism-based; summary of the method: as §2
[10] = target: Sodium-dependent serotonin transporter (Homo sapiens) (UniProt P31645); assay: Inhibition of serotonin transporter at 10 uM; summary of the method: as §1
[11] = target: T3, 5-hydroxytryptamine receptor 3A (Homo sapiens) (UniProt P46098); assay: Inhibition of 5HT3 receptor at 10 uM; summary of the method: as §1
T3 sequence (whole entry): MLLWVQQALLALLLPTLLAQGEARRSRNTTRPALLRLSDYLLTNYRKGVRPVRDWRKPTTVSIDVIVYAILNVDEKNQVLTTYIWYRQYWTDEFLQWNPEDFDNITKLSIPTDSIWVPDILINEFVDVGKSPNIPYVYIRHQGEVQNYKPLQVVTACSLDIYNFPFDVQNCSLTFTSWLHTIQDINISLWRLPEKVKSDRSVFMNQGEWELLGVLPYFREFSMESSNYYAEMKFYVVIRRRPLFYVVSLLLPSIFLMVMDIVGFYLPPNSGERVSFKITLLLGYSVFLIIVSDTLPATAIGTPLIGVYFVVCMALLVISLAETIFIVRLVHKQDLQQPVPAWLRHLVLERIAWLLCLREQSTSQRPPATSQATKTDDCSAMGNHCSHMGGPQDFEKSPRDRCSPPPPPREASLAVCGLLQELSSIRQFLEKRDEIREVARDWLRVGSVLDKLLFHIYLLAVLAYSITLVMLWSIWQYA

[12] = target: Neuropeptide Y receptor type 5 (Homo sapiens, UniProt Q15761); assay: Displacement of [125]PYY from human chimeric NPY Y5 receptor expressed in CHOK1 cells; assay type: cell-based; conditions: cho-k1
Summary of the method: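 Binding to human chimeric Y5 receptor expressed in CHO-K1 cells; Ki values are the average of two determinations.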

Rattus norvegicus [13] = assay: Blockade of D-Trp[34]-NPY-induced food intake in po dosed rat; assay type: functional
[14] = Inhibition of chloride channel at 10 uM; summary of the method: as §1
[15] = Bioavailability in po dosed rat; assay type: ADME, organism-based; conditions: in vivo
GABA transporter = assay: Inhibition of GABA transporter at 10 uM
[16] = Half life in Beagle dog; assay type: ADME, organism-based, Canis lupus familiaris; conditions: in vivo
[17] = target: 5-hydroxytryptamine receptor 7 (Homo sapiens) (UniProt P34969); assay: Inhibition of 5HT7 receptor at 10 uM; summary of the method: as §1
[18] = target: T4, 5-hydroxytryptamine receptor 2C (Homo sapiens) (UniProt P28335); assay: Inhibition of 5HT2C receptor at 10 uM; summary of the method: as §1
T4 sequence (whole entry): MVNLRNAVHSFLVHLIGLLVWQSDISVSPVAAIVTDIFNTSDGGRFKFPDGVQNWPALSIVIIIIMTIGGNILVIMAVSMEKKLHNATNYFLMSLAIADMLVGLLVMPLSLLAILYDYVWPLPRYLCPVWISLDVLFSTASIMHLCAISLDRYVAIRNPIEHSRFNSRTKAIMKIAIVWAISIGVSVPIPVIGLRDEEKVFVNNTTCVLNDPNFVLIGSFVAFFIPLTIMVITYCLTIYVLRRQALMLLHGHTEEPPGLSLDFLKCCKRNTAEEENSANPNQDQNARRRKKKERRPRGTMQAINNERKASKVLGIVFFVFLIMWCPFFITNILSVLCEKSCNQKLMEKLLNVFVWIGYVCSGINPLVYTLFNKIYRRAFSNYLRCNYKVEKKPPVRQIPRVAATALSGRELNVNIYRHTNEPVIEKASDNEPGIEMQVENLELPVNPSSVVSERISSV

Chain of Neuropeptide Y receptor type 5 (Q15761 whole entry, looked up): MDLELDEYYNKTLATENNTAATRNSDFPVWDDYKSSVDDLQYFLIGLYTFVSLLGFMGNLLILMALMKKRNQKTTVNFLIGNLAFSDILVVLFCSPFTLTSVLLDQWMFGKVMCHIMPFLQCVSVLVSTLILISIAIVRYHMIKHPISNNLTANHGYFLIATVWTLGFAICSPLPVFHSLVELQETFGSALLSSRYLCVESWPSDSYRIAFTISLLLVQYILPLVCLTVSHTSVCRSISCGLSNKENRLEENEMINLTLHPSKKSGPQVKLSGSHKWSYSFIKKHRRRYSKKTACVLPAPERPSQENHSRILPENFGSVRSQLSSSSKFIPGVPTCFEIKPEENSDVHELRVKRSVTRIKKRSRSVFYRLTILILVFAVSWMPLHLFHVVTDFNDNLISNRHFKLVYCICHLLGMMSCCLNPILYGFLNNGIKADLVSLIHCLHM
Chain of Sodium-dependent serotonin transporter (Homo sapiens) (P31645 whole entry, looked up): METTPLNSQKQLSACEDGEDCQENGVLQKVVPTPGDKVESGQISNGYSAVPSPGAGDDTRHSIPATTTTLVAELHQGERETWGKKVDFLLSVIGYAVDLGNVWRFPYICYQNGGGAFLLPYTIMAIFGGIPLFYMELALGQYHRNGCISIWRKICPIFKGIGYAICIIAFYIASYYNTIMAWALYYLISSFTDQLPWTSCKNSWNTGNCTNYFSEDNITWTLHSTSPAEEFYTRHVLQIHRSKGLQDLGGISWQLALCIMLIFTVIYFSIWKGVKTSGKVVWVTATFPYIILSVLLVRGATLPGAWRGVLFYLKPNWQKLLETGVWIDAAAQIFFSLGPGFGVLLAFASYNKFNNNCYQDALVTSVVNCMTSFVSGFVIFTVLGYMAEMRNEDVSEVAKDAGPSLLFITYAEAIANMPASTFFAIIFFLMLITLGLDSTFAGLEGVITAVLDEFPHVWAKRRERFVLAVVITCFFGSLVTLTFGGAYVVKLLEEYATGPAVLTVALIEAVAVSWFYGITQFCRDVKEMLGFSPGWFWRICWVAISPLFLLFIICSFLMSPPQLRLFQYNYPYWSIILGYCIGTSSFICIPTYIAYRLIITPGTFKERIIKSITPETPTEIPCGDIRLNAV
Chain of 5-hydroxytryptamine receptor 6 (Homo sapiens) (P50406 whole entry): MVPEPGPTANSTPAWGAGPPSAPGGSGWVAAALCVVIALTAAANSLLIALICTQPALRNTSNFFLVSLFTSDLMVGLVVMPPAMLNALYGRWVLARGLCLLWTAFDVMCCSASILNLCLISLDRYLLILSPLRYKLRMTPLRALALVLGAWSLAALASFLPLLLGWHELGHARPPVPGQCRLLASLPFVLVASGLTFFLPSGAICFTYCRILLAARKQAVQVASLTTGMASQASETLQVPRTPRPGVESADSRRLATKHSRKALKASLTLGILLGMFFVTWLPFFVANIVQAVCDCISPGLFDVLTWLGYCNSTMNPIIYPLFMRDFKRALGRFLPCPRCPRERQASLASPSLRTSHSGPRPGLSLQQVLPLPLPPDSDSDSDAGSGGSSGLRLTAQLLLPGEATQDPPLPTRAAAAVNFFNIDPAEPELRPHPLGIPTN
Chain of Sodium-dependent dopamine transporter (Homo sapiens) (Q01959 whole entry): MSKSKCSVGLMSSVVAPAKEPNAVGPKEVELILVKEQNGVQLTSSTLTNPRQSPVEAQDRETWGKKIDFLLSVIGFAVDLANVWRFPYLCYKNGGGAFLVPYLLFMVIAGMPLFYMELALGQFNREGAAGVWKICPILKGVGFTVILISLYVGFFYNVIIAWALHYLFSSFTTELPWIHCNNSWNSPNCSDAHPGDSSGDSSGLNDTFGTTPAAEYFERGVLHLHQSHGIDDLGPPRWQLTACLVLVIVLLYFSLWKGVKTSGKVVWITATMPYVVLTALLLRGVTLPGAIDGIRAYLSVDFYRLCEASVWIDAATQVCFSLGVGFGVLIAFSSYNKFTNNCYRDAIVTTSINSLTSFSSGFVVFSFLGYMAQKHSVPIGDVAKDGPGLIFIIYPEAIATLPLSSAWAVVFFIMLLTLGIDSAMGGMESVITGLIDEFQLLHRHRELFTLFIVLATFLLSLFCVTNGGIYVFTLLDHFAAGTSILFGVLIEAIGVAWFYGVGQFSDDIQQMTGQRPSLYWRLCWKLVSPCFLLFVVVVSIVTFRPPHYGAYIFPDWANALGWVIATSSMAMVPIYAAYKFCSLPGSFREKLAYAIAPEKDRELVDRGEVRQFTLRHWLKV
Chain of 5-hydroxytryptamine receptor 7 (Homo sapiens) (P34969 whole entry): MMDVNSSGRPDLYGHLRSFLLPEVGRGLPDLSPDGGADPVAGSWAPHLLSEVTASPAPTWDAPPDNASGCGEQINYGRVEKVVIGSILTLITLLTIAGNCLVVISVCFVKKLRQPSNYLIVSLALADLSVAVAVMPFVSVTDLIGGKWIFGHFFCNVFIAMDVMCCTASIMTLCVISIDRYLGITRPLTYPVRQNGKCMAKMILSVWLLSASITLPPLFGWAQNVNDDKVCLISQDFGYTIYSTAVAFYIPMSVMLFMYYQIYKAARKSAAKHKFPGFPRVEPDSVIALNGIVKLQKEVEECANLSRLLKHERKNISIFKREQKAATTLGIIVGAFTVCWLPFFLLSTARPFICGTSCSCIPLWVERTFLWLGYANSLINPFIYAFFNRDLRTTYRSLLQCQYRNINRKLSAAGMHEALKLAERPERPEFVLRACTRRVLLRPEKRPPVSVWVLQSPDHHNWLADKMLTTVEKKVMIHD
Chain of Neuropeptide Y receptor type 4 (P50391 whole entry): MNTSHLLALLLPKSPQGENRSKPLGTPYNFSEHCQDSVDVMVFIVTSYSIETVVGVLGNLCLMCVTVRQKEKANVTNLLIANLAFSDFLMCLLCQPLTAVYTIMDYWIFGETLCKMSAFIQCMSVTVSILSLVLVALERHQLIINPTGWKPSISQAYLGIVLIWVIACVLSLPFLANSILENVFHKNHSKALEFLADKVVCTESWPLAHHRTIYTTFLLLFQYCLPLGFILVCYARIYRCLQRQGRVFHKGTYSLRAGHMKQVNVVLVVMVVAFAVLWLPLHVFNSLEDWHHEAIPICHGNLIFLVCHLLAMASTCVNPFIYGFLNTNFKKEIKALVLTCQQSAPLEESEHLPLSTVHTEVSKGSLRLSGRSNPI

inhibition [2]: < 25%
Ki [3]: > 10000 nM
Ki [4]: > 10000 nM
Kb [5]: 2.7 nM
inhibition [7]: < 10%
inhibition [8]: < 10%
inhibition [10]: < 10%
inhibition [11]: < 10%
Ki [12]: 1.8 nM
inhibition [14]: < 25%
bioavailability [15]: 100%
inhibition (GABA transporter): < 10%
half-life [16]: 24 h
inhibition [17]: < 10%
inhibition [18]: < 10%
SMILES: CC(=O)N1CCC(N(C)C(=O)N[C@H]2CC[C@H](c3cc(F)cc(F)c3)CC2)CC1
Activity (Rattus norvegicus [1]): inactive
Activity (Rattus norvegicus [6]): Dose-dependent effect
Activity (Rattus norvegicus [9]): Active
ED50 (Rattus norvegicus [13]): 2.3 mg/kg
